ChEMBL document CHEMBL4257584, “Sterol 14α-Demethylase Structure-Based Optimization of Drug Candidates for Human Infections with the Protozoan Trypanosomatidae” (J Med Chem, 2018)
Blank lines part the entries; values can stand above or below the compound they belong to. Calls of active or inactive are those of the source. The calls are words filed in the database; no cut-off is given here.

Experiments:
[1] = Plasma concentration in BALB/c mouse assessed as time until the compound becomes undetectable at 25 mg/kg, po via gavage […]; format: ADME, organism-based; settings: in vivo
How it was run: (§1)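 Single oral gavage dose of 25 mg/kg in BALB/c mice; blood sampled at 1, 2, 4, 6, 10, 16, 24 h. Plasma is diluted in PBS with ketoconazole internal standard, extracted with 80% acetonitrile, dried and redissolved. Analysed by reversed-phase HPLC with UV at 291/250 nm, 0.1 μM detection limit. Lifetime is time until undetectable.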

[2] = Drug uptake in BALB/c mouse spleen at 25 mg/kg, po via gavage measured after 4 hrs post dose by […]; format: ADME, organism-based; settings: read-out: Drug uptake
How it was run: (§2)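 BALB/c mice get a single oral gavage dose of 25 mg/kg; tissues are collected 4 h post-dose. About 100 mg tissue is diluted 5-fold in PBS and homogenized. Homogenate is extracted as for plasma (ketoconazole internal standard, acetonitrile extraction) and quantified by HPLC-UV at 291 nm, 0.1 μM detection limit, n=2.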

[3] = system: Mus musculus; test: Toxicity in Swiss Webster mouse assessed as effect on liver weight at 200 mg/kg, po administered as single dose measured after 48 hrs; format: organism-based; settings: in vivo
How it was run: (§3)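 Swiss Webster mice (21–23 g, n=3) get a single oral 200 mg/kg dose, given as in the PK study. They are inspected for toxic and sub-toxic signs per OECD guidelines (behaviour, motility, neurological state, skin, fur), and body weight is tracked 0–48 h. At 48 h, mice are euthanized and organ weights are normalized to body weight. Blood is taken for haematology and plasma biochemistry.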

[4] = system: Trypanosoma cruzi; test: Antiparasitic activity against GFP-expressing Trypanosoma cruzi Y amastigote formss infected in cardiomyocytes assessed as reduction in rate of parasite multiplication within infected cardiomyocytes measured at 72 hrs post infection by fluorescence microscopy; format: functional, organism-based
How it was run: (§4)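 GFP-expressing trypomastigotes (Tulahuen or Y strain) infect cardiomyocyte monolayers at 10 parasites per cell, in DMEM + 10% FBS. Unbound parasites are washed off. At 24 h of infection, inhibitors at 0.5–25 nM in DMSO/DMEM are added and cultured 48 h. Read-out is at 72 h post-infection as GFP fluorescence (RFU) after PBS wash; microscopy uses paraformaldehyde fixation, DAPI and phalloidin stain. Triplicate.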

[5] = Hepatic clearance in CD1 mouse liver microsomes at 1 uM preincubated for 5 mins followed by NADPH addition and measured after 45 mins by LC/MS/MS analysis; format: ADME, microsome
[6] = system: Mus musculus; test: Toxicity in Swiss Webster mouse assessed as effect on neurological conditions at 200 mg/kg, po administered as single dose measured after 48 hrs; format: organism-based; settings: in vivo; how it was run: as §3
[7] = biological target: Sterol 14-alpha demethylase (Trypanosoma cruzi (strain CL Brener)) (UniProt Q7Z1V1); test: Inhibition of Trypanosoma cruzi Y CYP51 expressed in Escherichia coli using [3-3H]-eburicol as substrate after 60 mins by LC-MS analysis
Sequence of Sterol 14-alpha demethylase (Trypanosoma cruzi (strain CL Brener)) (Q7Z1V1 whole entry, looked up): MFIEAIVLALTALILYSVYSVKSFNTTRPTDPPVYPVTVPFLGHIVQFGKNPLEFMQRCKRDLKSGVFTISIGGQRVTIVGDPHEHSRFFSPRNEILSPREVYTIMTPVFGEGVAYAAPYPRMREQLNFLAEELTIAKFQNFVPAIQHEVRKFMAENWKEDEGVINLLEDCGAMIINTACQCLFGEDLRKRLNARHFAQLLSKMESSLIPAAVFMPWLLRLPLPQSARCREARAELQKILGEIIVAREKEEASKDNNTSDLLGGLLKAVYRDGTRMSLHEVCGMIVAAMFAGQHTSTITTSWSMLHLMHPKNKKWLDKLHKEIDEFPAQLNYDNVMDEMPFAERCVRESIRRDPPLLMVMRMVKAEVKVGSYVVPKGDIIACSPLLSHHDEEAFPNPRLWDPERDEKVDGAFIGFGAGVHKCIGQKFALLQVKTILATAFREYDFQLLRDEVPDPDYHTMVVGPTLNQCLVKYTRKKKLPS
How it was run: (§5)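 Reconstituted reaction: 1 μM purified CYP51, 2 μM T. brucei NADPH-P450 reductase, 100 μM dilauroylphosphatidylcholine, isocitrate dehydrogenase/isocitrate regeneration, 50 mM K phosphate pH 7.2, 10% glycerol. [3-3H]sterol substrate at 50 μM final (eburicol for T. cruzi; obtusifoliol for T. brucei and L. infantum) with inhibitor at 1.1 μM final. Preincubate 60 s at 37 °C, start with 100 μM NADPH, run 60 min, EtOAc extraction. Gives % inhibition of 14α-demethylation, triplicate, mean ± SD.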

[8] = biological target: Putative lanosterol 14-alpha-demethylase (Leishmania infantum) (UniProt A2TEF2); test: Inhibition of Leishmania infantum CYP51 expressed in Escherichia coli using [3-3H]-obtusifoliol as substrate after 60 mins by LC-MS analysis; how it was run: as §5
Sequence of Putative lanosterol 14-alpha-demethylase (Leishmania infantum) (A2TEF2 1-480): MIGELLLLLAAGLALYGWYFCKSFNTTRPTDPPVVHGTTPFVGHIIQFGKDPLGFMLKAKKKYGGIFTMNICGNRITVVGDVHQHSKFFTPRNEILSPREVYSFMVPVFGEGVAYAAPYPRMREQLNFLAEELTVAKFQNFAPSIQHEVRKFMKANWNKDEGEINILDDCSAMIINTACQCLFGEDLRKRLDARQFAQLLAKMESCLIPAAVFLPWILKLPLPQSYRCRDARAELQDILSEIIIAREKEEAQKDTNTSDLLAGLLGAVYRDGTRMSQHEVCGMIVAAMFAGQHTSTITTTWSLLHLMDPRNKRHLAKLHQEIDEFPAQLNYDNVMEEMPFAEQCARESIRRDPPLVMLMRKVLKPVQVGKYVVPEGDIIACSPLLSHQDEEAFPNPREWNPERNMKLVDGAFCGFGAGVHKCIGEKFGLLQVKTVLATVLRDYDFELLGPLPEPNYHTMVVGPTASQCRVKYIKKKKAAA

[9] = system: Mus musculus; test: Toxicity in Swiss Webster mouse assessed as effect on body weight at 200 mg/kg, po administered as single dose measured after 48 hrs; format: organism-based; settings: in vivo; how it was run: as §3
[10] = system: Mus musculus; test: Toxicity in Swiss Webster mouse assessed as effect on skin at 200 mg/kg, po administered as single dose measured after 48 hrs; format: organism-based; settings: in vivo; how it was run: as §3
[11] = Drug uptake in BALB/c mouse brain at 25 mg/kg, po via gavage measured after 4 hrs post dose by […]; format: ADME, organism-based; settings: read-out: Drug uptake; how it was run: as §2
[12] = system: Mus musculus; test: Toxicity in Swiss Webster mouse assessed as effect on animal behavior at 200 mg/kg, po administered as single dose measured after 48 hrs; format: organism-based; settings: in vivo; how it was run: as §3
[13] = Drug uptake in BALB/c mouse blood at 25 mg/kg, po via gavage measured after 4 hrs post dose by […]; format: ADME, organism-based; settings: read-out: Drug uptake; how it was run: as §2
[14] = system: Mus musculus; test: Toxicity in Swiss Webster mouse assessed as effect on fur profile at 200 mg/kg, po administered as single dose measured after 48 hrs; format: organism-based; settings: in vivo; how it was run: as §3
[15] = system: Mus musculus; test: Toxicity in Swiss Webster mouse assessed as effect on heart weight at 200 mg/kg, po administered as single dose measured after 48 hrs; format: organism-based; settings: in vivo; how it was run: as §3
[16] = system: Mus musculus; test: Toxicity in Swiss Webster mouse assessed as effect on biochemical plasma parameters at 200 mg/kg, po administered as single dose measured after 48 hrs; format: organism-based; settings: in vivo; how it was run: as §3
[17] = system: Mus musculus; test: Toxicity in Swiss Webster mouse assessed as effect on motility at 200 mg/kg, po administered as single dose measured after 48 hrs; format: organism-based; settings: in vivo; how it was run: as §3
[18] = system: Mus musculus; test: Toxicity in Swiss Webster mouse assessed as alteration in body to organ ratio at 200 mg/kg, po administered as single dose measured after 48 hrs; format: organism-based; settings: in vivo; how it was run: as §3
[19] = system: Mus musculus; test: Toxicity in Swiss Webster mouse assessed as effect on spleen weight at 200 mg/kg, po administered as single dose measured after 48 hrs; format: organism-based; settings: in vivo; how it was run: as §3
[20] = Maximum plasma concentration in BALB/c mouse at 25 mg/kg, po via gavage by […]; format: ADME, organism-based; parameters: dose 25 mg/kg, route oral; how it was run: as §1
[21] = system: Trypanosoma cruzi; test: Antiparasitic activity against GFP-expressing Trypanosoma cruzi Tulahuen amastigote formss infected in cardiomyocytes assessed as reduction in rate of parasite multiplication within infected cardiomyocytes measured at 72 hrs post infection by fluorescence microscopy; format: functional, organism-based; how it was run: as §4
[22] = Drug uptake in BALB/c mouse liver at 25 mg/kg, po via gavage measured after 4 hrs post dose by […]; format: ADME, organism-based; settings: read-out: Drug uptake; how it was run: as §2
[23] = biological target: Sterol 14-alpha demethylase (Trypanosoma cruzi (strain CL Brener), UniProt Q7Z1V1); test: Binding affinity to Trypanosoma cruzi Y CYP51A expressed in Escherichia coli
Sequence of Sterol 14-alpha demethylase (Q7Z1V1 whole entry): as the sequence (Q7Z1V1 whole entry, looked up) above
How it was run: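 Recombinant CYP51A from Y strain T. cruzi, expressed in E. coli and purified, titrated spectrally at 0.5 μM P450 in 5 cm path cuvettes with ligand over 0.1–1 μM. Type of absorbance change in difference spectra Δ(A430-A411) plotted against ligand concentration. Apparent Kd obtained by fitting to the Morrison quadratic tight-binding equation by nonlinear regression.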

[24] = biological target: Putative lanosterol 14-alpha-demethylase (Leishmania infantum, UniProt A2TEF2); test: Binding affinity to Leishmania infantum CYP51 expressed in Escherichia coli
Sequence of Putative lanosterol 14-alpha-demethylase (A2TEF2 whole entry): as the sequence (A2TEF2 1-480) above
How it was run: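 Purified E. coli-expressed L. infantum CYP51 at 0.5 μM is titrated with ligand at 0.1–1 μM in 5 cm path cuvettes. Difference-spectrum absorbance change Δ(A430−A411) is plotted against ligand concentration. Apparent Kd comes from a Morrison (quadratic) tight-binding fit by nonlinear regression.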

[25] = system: Mus musculus; test: Toxicity in Swiss Webster mouse assessed as effect on lung weight at 200 mg/kg, po administered as single dose measured after 48 hrs; format: organism-based; settings: in vivo; how it was run: as §3
[26] = Intrinsic clearance in CD1 mouse liver microsomes at 1 uM preincubated for 5 mins followed by NADPH addition and measured after 45 mins by LC/MS/MS analysis; format: ADME, microsome; settings: read-out: CLH
[27] = biological target: Lanosterol 14-alpha-demethylase (Trypanosoma brucei brucei (strain 927/4 GUTat10.1)) (UniProt Q385E8); test: Inhibition of Trypanosoma brucei […] CYP51 expressed in Escherichia coli using [3-3H]-obtusifoliol as substrate after 60 mins by LC-MS analysis; how it was run: as §5
Sequence of Lanosterol 14-alpha-demethylase (Trypanosoma brucei brucei (strain 927/4 GUTat10.1)) (Q385E8 1-481): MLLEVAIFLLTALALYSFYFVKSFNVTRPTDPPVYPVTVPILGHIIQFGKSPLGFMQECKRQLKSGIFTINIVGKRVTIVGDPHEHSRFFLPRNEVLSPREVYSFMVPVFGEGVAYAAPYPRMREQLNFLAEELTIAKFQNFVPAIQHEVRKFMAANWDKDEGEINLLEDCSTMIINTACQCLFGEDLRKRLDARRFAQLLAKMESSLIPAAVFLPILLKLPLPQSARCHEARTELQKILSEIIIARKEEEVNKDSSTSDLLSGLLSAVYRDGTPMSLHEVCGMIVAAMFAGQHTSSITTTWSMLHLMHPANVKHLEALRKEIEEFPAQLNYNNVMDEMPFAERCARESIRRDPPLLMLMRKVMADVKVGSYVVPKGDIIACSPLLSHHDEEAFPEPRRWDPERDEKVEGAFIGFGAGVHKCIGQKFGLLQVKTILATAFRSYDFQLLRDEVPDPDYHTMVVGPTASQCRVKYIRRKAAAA

[28] = system: Mus musculus; test: Toxicity in Swiss Webster mouse assessed as effect on kidney weight at 200 mg/kg, po administered as single dose measured after 48 hrs; format: organism-based; settings: in vivo; how it was run: as §3
[29] = system: Mus musculus; test: Toxicity in Swiss Webster mouse at 200 mg/kg, po administered as single dose measured after 48 hrs measured at 48 hrs post dose; format: organism-based; settings: in vivo; how it was run: as §3
[30] = Drug uptake in BALB/c mouse heart at 25 mg/kg, po via gavage measured after 4 hrs post dose by […]; format: ADME, organism-based; settings: read-out: Drug uptake; how it was run: as §2
[31] = Drug uptake in BALB/c mouse lungs at 25 mg/kg, po via gavage measured after 4 hrs post dose by […]; format: ADME, organism-based, Lung; settings: read-out: Drug uptake; how it was run: as §2
[32] = Intrinsic clearance in human liver microsomes at 1 uM preincubated for 5 mins followed by NADPH addition and measured after 45 mins by LC/MS/MS analysis; format: ADME, microsome; settings: read-out: CLH
[33] = Lipophilicity, log P of the compound; format: physicochemical; settings: octanol/water
[34] = Hepatic clearance in Sprague-Dawley rat liver microsomes at 1 uM preincubated for 5 mins followed by NADPH addition and measured after 45 mins by LC/MS/MS analysis; format: ADME, microsome
How it was run: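 Pooled liver microsomes at 0.5 mg/mL: human (mixed gender), male Sprague-Dawley rat, or male CD-1 mouse, with test compound at 1 μM, triplicate. In vitro t1/2 is scaled to CLint (45 mg microsomes/g liver; 45 g liver/kg scaling factor). CLhep uses well-stirred model with hepatic blood flow 21 (human), 70 (rat), 90 (mouse) mL/min/kg.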

[35] = Half life in CD1 mouse liver microsomes at 1 uM preincubated for 5 mins followed by NADPH addition and measured by LC/MS/MS analysis; format: ADME, microsome; settings: mouse, microsomes, 1 µM
[36] = Half life in Sprague-Dawley rat liver microsomes at 1 uM preincubated for 5 mins followed by NADPH addition and measured by LC/MS/MS analysis; format: ADME, microsome; settings: microsomes, 1 µM
[37] = Hepatic clearance in human liver microsomes at 1 uM preincubated for 5 mins followed by NADPH addition and measured after 45 mins by LC/MS/MS analysis; format: ADME, microsome
[38] = Intrinsic clearance in Sprague-Dawley rat liver microsomes at 1 uM preincubated for 5 mins followed by NADPH addition and measured after 45 mins by LC/MS/MS analysis; format: ADME, microsome; settings: read-out: CLH
[39] = Cmax in BALB/c mouse at 25 mg/kg, po via gavage measured after 2 hrs post dose by […]; format: ADME, organism-based; parameters: dose 25 mg/kg, route oral; settings: in vivo; how it was run: as §1
[40] = Half life in human liver microsomes at 1 uM preincubated for 5 mins followed by NADPH addition and measured by LC/MS/MS analysis; format: ADME, microsome; settings: microsomes, 1 µM

SMILES: O=C(N[C@@H](Cn1ccnc1)c1ccc(Cl)cc1Cl)c1ccc(-c2nnc(-c3ccc(F)c(F)c3)o2)cc1
- Time [1]: 16 h
- concentration at 4 h [2]: 28 µM
- Activity [3]: Non-Toxic
- EC50 [4]: 3 nM
- CLhep predicted at 1 µM [5]: 34.5 mL/min/kg
- Activity [6]: Non-Toxic
- inhibition [7]: Active
- inhibition [8]: Active
- Activity [9]: Non-Toxic
- Activity [10]: Non-Toxic
- concentration at 4 h [11]: 8 µM
- Activity [12]: Non-Toxic
- concentration at 4 h [13]: 36 µM
- Activity [14]: Non-Toxic
- Activity [15]: Non-Toxic
- Activity [16]: Non-Toxic
- Activity [17]: Non-Toxic
- Activity [18]: Non-Toxic
- Activity [19]: Non-Toxic
- Cmax [20]: 38 µM
- EC50 [21]: 1.6 nM
- concentration at 4 h [22]: 38 µM
- Kd [23]: 4.2 nM
- Kd [24]: 1.7 nM
- Activity [25]: Non-Toxic
- CLint scaled at 1 µM [26]: 55.8 mL/min/kg
- inhibition [27]: Active
- Activity [28]: Non-Toxic
- NOAEL [29]: > 200 mg/kg
- concentration at 4 h [30]: 36 µM
- concentration at 4 h [31]: 46 µM

- Time [1]: < 10 h
- concentration at 4 h [2]: 5 µM
- CLint scaled at 1 µM [32]: 20.9 mL/min/kg
- logP [33]: 5.68
- CLhep predicted at 1 µM [34]: 46.9 mL/min/kg
- t1/2 [35]: 160 min
- CLhep predicted at 1 µM [5]: 24.8 mL/min/kg
- concentration at 4 h [11]: 0.1 µM
- concentration at 4 h [13]: 9 µM
- t1/2 [36]: 20 min
- CLhep predicted at 1 µM [37]: 10.5 mL/min/kg
- CLint scaled at 1 µM [38]: 142 mL/min/kg
- Cmax [20]: 28 µM
- concentration at 4 h [22]: 21 µM
- Cmax [39]: 28 µM
- CLint scaled at 1 µM [26]: 34.2 mL/min/kg
- t1/2 [40]: 60 min
- concentration at 4 h [30]: 5 µM
- concentration at 4 h [31]: 8 µM
SMILES: O=C(N[C@@H](Cn1ccnc1)c1ccc(-c2ccccc2)cc1Cl)c1ccc(-c2nnc(-c3ccccc3)o2)cc1
